In ChEMBL document CHEMBL1138994, “Probing structure/affinity relationships for the Plasmodium falciparum hexose transporter with glucose derivatives” (Bioorg Med Chem Lett, 2006):
Activity calls are given as the source filed them. The calls are words filed in the database; no cut-off is given here.

The compounds below were run against T1, Hexose transporter 1 (Plasmodium falciparum, UniProt O97467) (assay: Inhibition of D-glucose uptake mediated by PfHT expressed in Xenopus oocytes). Conditions: oocyte.
T1 sequence (O97467 whole entry): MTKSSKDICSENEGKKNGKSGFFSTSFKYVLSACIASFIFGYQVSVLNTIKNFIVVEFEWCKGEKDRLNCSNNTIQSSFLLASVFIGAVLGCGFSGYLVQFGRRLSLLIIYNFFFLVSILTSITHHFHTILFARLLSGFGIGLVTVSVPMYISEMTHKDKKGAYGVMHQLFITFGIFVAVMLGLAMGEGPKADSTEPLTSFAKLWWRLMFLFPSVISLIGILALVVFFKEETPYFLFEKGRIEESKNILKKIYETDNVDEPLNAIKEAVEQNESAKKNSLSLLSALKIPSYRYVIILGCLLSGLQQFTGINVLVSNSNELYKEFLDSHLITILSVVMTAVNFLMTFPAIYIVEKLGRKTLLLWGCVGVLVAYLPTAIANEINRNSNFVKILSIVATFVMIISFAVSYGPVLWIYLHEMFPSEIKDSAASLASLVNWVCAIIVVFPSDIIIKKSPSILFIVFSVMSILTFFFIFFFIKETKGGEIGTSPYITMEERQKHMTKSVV
Format: functional, cell-based, Oocyte
Method in brief: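 Oocyte-expressed PfHT assay; values are means of three experiments with standard error of the mean, or two individual experiments where marked.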

| SMILES | Ki |
| --- | --- |
| O=C(NCCCO[C@H]1[C@H](O)[C@@H](CO)OC(O)[C@@H]1O)C(F)(F)C(F)(F)C(F)(F)C(F)(F)C(F)(F)C(F)(F)F (stereo partly specified) | Not Active |
| C=CCOCCOCCO[C@H]1[C@H](O)[C@@H](CO)OC(O)[C@@H]1O (stereo partly specified) | Not Active |

Same assay, conditions: read-out: Ki

| SMILES | Ki [µM] |
| --- | --- |
| CCCCCCCCCO[C@H]1[C@H](O)[C@@H](CO)OC(O)[C@@H]1O (stereo partly specified) | 32 |
| CCCCCCCCCCCO[C@H]1[C@H](O)[C@@H](CO)OC(O)[C@@H]1O (stereo partly specified) | 23 |
| OC[C@H]1OC(O)[C@H](O)[C@@H](OCCCC(F)(F)C(F)(F)C(F)(F)C(F)(F)C(F)(F)C(F)(F)F)[C@@H]1O (stereo partly specified) | > 500 |
| C=CCCCCCCCOCCO[C@H]1[C@H](O)[C@@H](CO)OC(O)[C@@H]1O (stereo partly specified) | 590 |
| CCCCCCCO[C@H]1[C@H](O)[C@@H](CO)OC(O)[C@@H]1O (stereo partly specified) | < 500 |
| C=CCCCCCCCCCCCCCO[C@H]1[C@H](O)[C@@H](CO)OC(O)[C@@H]1O (stereo partly specified) | 37 |
| C=CCCCCCCCCCCO[C@H]1[C@H](O)[C@@H](CO)OC(O)[C@@H]1O (stereo partly specified) | 36 |
| COC(=O)CCCCCCC#CCCCCCCCO[C@H]1[C@H](O)[C@@H](CO)OC(O)[C@@H]1O (stereo partly specified) | > 500 |
| CCCCCCCC/C=C/CCCCCCO[C@H]1[C@H](O)[C@@H](CO)OC(O)[C@@H]1O (stereo partly specified) | > 500 |
| OC[C@H]1OC(O)[C@H](O)[C@@H](OCCCCCCCC(F)(F)C(F)(F)C(F)(F)C(F)(F)C(F)(F)C(F)(F)F)[C@@H]1O (stereo partly specified) | 130 |
| C=CCOCCCCCCCO[C@H]1[C@H](O)[C@@H](CO)OC(O)[C@@H]1O (stereo partly specified) | > 500 |
| C=CCCCCCCCCO[C@H]1[C@H](O)[C@@H](CO)OC(O)[C@@H]1O (stereo partly specified) | 49 |
| C=CCOCCO[C@H]1[C@H](O)[C@@H](CO)OC(O)[C@@H]1O (stereo partly specified) | > 500 |
| OC[C@H]1OC(O)[C@H](O)[C@@H](OCCCCCCCCc2ccccc2)[C@@H]1O (stereo partly specified) | 148 |
| CCCCCCCCCCO[C@H]1[C@H](O)[C@@H](CO)OC(O)[C@@H]1O (stereo partly specified) | 19 |
| CCCCCCCCO[C@H]1[C@H](O)[C@@H](CO)OC(O)[C@@H]1O (stereo partly specified) | 30 |
| C=CCCCCCCCO[C@H]1[C@H](O)[C@@H](CO)OC(O)[C@@H]1O (stereo partly specified) | 41 |
| OC[C@H]1OC(O)[C@H](O)[C@@H](OCCCCCc2ccccc2)[C@@H]1O (stereo partly specified) | 64 |
| CCCCc1ccc(CCCCCO[C@H]2[C@H](O)[C@@H](CO)OC(O)[C@@H]2O)cc1 (stereo partly specified) | 81 |
| C=CCCCCCCCCCO[C@H]1[C@H](O)[C@@H](CO)OC(O)[C@@H]1O (stereo partly specified) | 53 |
| CCCCCCCCCCCCO[C@H]1[C@H](O)[C@@H](CO)OC(O)[C@@H]1O (stereo partly specified) | 30 |
| CCCCCCCCCCCCCCO[C@H]1[C@H](O)[C@@H](CO)OC(O)[C@@H]1O (stereo partly specified) | > 500 |
| CCCCCCCCCCCCCCCCCCO[C@H]1[C@H](O)[C@@H](CO)OC(O)[C@@H]1O (stereo partly specified) | > 500 |

Each compound was assayed against T2, Solute carrier family 2, facilitated glucose transporter member 1 (Homo sapiens) (UniProt P11166) (assay: Inhibitory activity against GLUT1). Conditions: not given.
T2 sequence (whole entry): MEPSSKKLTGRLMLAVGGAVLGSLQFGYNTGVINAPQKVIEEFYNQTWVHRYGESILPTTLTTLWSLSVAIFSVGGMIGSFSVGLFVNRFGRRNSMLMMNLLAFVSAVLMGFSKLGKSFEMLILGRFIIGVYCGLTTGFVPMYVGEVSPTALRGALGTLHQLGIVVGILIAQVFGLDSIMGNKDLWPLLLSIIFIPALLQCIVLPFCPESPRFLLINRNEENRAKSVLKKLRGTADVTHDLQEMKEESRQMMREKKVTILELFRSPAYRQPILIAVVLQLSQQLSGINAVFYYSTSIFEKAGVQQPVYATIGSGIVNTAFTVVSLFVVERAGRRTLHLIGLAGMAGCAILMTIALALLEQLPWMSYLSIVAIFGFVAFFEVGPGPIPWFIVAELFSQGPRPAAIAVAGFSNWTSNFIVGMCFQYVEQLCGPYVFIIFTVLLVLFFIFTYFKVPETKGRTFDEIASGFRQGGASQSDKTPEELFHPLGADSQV

| SMILES | inhibition |
| --- | --- |
| CCCCCCCCCO[C@H]1[C@H](O)[C@@H](CO)OC(O)[C@@H]1O (stereo partly specified) | inactive |
| CCCCCCCCCCCO[C@H]1[C@H](O)[C@@H](CO)OC(O)[C@@H]1O (stereo partly specified) | inactive |
| OC[C@H]1OC(O)[C@H](O)[C@@H](OCCCC(F)(F)C(F)(F)C(F)(F)C(F)(F)C(F)(F)C(F)(F)F)[C@@H]1O (stereo partly specified) | inactive |
| C=CCCCCCCCOCCO[C@H]1[C@H](O)[C@@H](CO)OC(O)[C@@H]1O (stereo partly specified) | inactive |
| CCCCCCCO[C@H]1[C@H](O)[C@@H](CO)OC(O)[C@@H]1O (stereo partly specified) | inactive |
| C=CCCCCCCCCCCCCCO[C@H]1[C@H](O)[C@@H](CO)OC(O)[C@@H]1O (stereo partly specified) | inactive |
| C=CCCCCCCCCCCO[C@H]1[C@H](O)[C@@H](CO)OC(O)[C@@H]1O (stereo partly specified) | inactive |
| COC(=O)CCCCCCC#CCCCCCCCO[C@H]1[C@H](O)[C@@H](CO)OC(O)[C@@H]1O (stereo partly specified) | inactive |
| CCCCCCCC/C=C/CCCCCCO[C@H]1[C@H](O)[C@@H](CO)OC(O)[C@@H]1O (stereo partly specified) | inactive |
| OC[C@H]1OC(O)[C@H](O)[C@@H](OCCCCCCCC(F)(F)C(F)(F)C(F)(F)C(F)(F)C(F)(F)C(F)(F)F)[C@@H]1O (stereo partly specified) | inactive |
| C=CCOCCCCCCCO[C@H]1[C@H](O)[C@@H](CO)OC(O)[C@@H]1O (stereo partly specified) | inactive |
| C=CCCCCCCCCO[C@H]1[C@H](O)[C@@H](CO)OC(O)[C@@H]1O (stereo partly specified) | inactive |
| C=CCOCCO[C@H]1[C@H](O)[C@@H](CO)OC(O)[C@@H]1O (stereo partly specified) | inactive |
| OC[C@H]1OC(O)[C@H](O)[C@@H](OCCCCCCCCc2ccccc2)[C@@H]1O (stereo partly specified) | inactive |
| CCCCCCCCCCO[C@H]1[C@H](O)[C@@H](CO)OC(O)[C@@H]1O (stereo partly specified) | inactive |
| CCCCCCCCO[C@H]1[C@H](O)[C@@H](CO)OC(O)[C@@H]1O (stereo partly specified) | inactive |
| O=C(NCCCO[C@H]1[C@H](O)[C@@H](CO)OC(O)[C@@H]1O)C(F)(F)C(F)(F)C(F)(F)C(F)(F)C(F)(F)C(F)(F)F (stereo partly specified) | inactive |
| C=CCCCCCCCO[C@H]1[C@H](O)[C@@H](CO)OC(O)[C@@H]1O (stereo partly specified) | inactive |
| OC[C@H]1OC(O)[C@H](O)[C@@H](OCCCCCc2ccccc2)[C@@H]1O (stereo partly specified) | inactive |
| C=CCOCCOCCO[C@H]1[C@H](O)[C@@H](CO)OC(O)[C@@H]1O (stereo partly specified) | inactive |
| CCCCCCCCCCCCCCCCCCCCO[C@H]1[C@H](O)[C@@H](CO)OC(O)[C@@H]1O (stereo partly specified) | inactive |
| CCCCc1ccc(CCCCCO[C@H]2[C@H](O)[C@@H](CO)OC(O)[C@@H]2O)cc1 (stereo partly specified) | inactive |
| C=CCCCCCCCCCO[C@H]1[C@H](O)[C@@H](CO)OC(O)[C@@H]1O (stereo partly specified) | inactive |
| CCCCCCCCCCCCO[C@H]1[C@H](O)[C@@H](CO)OC(O)[C@@H]1O (stereo partly specified) | inactive |
| CCCCCCCCCCCCCCO[C@H]1[C@H](O)[C@@H](CO)OC(O)[C@@H]1O (stereo partly specified) | inactive |
| CCCCCCCCCCCCCCCCCCO[C@H]1[C@H](O)[C@@H](CO)OC(O)[C@@H]1O (stereo partly specified) | inactive |
